Test results taken from ChEMBL document CHEMBL3872205, “Design, synthesis and evaluation of novel potent angiotensin II receptor 1 antagonists” (Eur J Med Chem, 2016).

Tests used:
[1] = Tmax in Wistar rat brain at 30 mg/kg, po by HPLC analysis; assay type: ADME, organism-based
In short: (§1)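 Male Wistar rats (180 ± 20 g) received a single oral dose of 10, 15 or 30 mg/kg. Tissues were collected at 0, 0.5, 1, 2, 4, 6, 8, 12, 24, 48 and 72 h (n = 6 per point). Samples of 0.25 g were rinsed, then homogenized in saline (0.25 g/1 mL) and centrifuged at 10,000 × g. Supernatant was methanol-extracted, dried under nitrogen at 50 °C and reconstituted in methanol. Analysis was by C18 HPLC (acetonitrile 60% / water 40%, 1.0 mL/min).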

[2] = AUC (0 to infinity) in Wistar rat Heart at 15 mg/kg, po by HPLC analysis; assay type: ADME, organism-based; set-up: dose 15 mg/kg, time infinity, route oral
In short: (§2)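 Wistar rats (180 ± 20 g) were dosed orally at 10, 15 or 30 mg/kg. Heart, liver, spleen, lung, kidney and brain were collected at 0–72 h (n = 6 per point). Tissue was rinsed, blotted and homogenized in saline (0.25 g/1 mL), then spun at 10,000 × g. Supernatant was methanol-extracted, dried under nitrogen at 50 °C, reconstituted in methanol and run on C18 HPLC (acetonitrile 60%/water 40%, 1.0 mL/min).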

Rattus norvegicus = assay: Antihypertensive activity in spontaneous hypertensive rat model assessed as reduction in mean blood pressure at 15 mg/kg, po after 4 hrs; assay type: functional
In short: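 Male SHRs (250 ± 20 g) were randomized, 6 per group. Compound was suspended in 0.5% sodium carboxymethyl cellulose and given orally; vehicle-only negative control. Mean blood pressure was calculated as (SBP − DBP)/3 + DBP from systolic and diastolic readings over the time course. Data are mean ± SD, with p < 0.05 taken as significant.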

[3] = Tmax in Wistar rat plasma at 10 mg/kg, po by HPLC analysis; assay type: ADME, organism-based
In short: (§3)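 Male Wistar rats (180 ± 20 g), 6 per dose group, each given a single oral dose. Blood was drawn by retro-orbital puncture into heparin at predose and at 0.5, 1, 2, 4, 6, 8, 12, 24, 48 and 72 h, then spun at 4000 × g and 4 °C. Plasma with internal standard was acetonitrile-precipitated, filtered and run on reverse-phase C18 HPLC (0.02 mol/L KH2PO4 55% / acetonitrile 45%, 1.0 mL/min). Calibration standards were 0.1–10 µg/mL, fitted by peak-height ratio with 1/conc² weighting.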

[4] = MRT (0 to 72 hrs) in Wistar rat liver at 30 mg/kg, po by HPLC analysis; assay type: ADME, organism-based; in short: as §1
[5] = AUC (0 to infinity) in Wistar rat kidney at 15 mg/kg, po by HPLC analysis; assay type: ADME, organism-based; set-up: dose 15 mg/kg, time infinity, route oral; in short: as §2
[6] = Cmax in Wistar rat heart at 15 mg/kg, po by HPLC analysis; assay type: ADME, organism-based; set-up: dose 15 mg/kg, route oral
In short: (§4)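 Tissue distribution in male Wistar rats given oral 10, 15 or 30 mg/kg; heart, liver, spleen, lung, kidney and brain collected predose and 0.5–72 h post-dose (n = 6 per time). Tissue rinsed in saline, homogenised 0.25 g/1 mL saline, methanol extraction, dried under nitrogen, reconstituted in methanol. Analysis by reverse-phase C18 HPLC, acetonitrile/water 60:40, 1.0 mL/min, ambient temperature.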

[7] = Half life in Wistar rat kidney at 15 mg/kg, po by HPLC analysis; assay type: ADME, organism-based; in short: as §4
[8] = MRT (0 to 72 hrs) in Wistar rat spleen at 30 mg/kg, po by HPLC analysis; assay type: ADME, organism-based; in short: as §1
[9] = Tmax in Wistar rat spleen at 10 mg/kg, po by HPLC analysis; assay type: ADME, organism-based
[10] = Cmax in Wistar rat kidney at 30 mg/kg, po by HPLC analysis; assay type: ADME, organism-based; set-up: dose 30 mg/kg, route oral; in short: as §4
[11] = Half life in Wistar rat lung at 15 mg/kg, po by HPLC analysis; assay type: ADME, organism-based; in short: as §4
[12] = MRT (0 to infinity) in Wistar rat lung at 10 mg/kg, po by HPLC analysis; assay type: ADME, organism-based; in short: as §1
[13] = MRT (0 to infinity) in Wistar rat brain at 10 mg/kg, po by HPLC analysis; assay type: ADME, organism-based; in short: as §1
[14] = Tmax in Wistar rat lung at 30 mg/kg, po by HPLC analysis; assay type: ADME, organism-based; in short: as §1
[15] = Half life in Wistar rat lung at 30 mg/kg, po by HPLC analysis; assay type: ADME, organism-based; in short: as §4
[16] = Half life in Wistar rat liver at 15 mg/kg, po by HPLC analysis; assay type: ADME, organism-based; in short: as §4
[17] = AUC (0 to infinity) in Wistar rat spleen at 15 mg/kg, po by HPLC analysis; assay type: ADME, organism-based; set-up: dose 15 mg/kg, route oral, time infinity; in short: as §2
[18] = Tmax in Wistar rat spleen at 15 mg/kg, po by HPLC analysis; assay type: ADME, organism-based
[19] = Tmax in Wistar rat plasma at 30 mg/kg, po by HPLC analysis; assay type: ADME, organism-based; in short: as §3
[20] = Half life in Wistar rat plasma at 15 mg/kg, po by HPLC analysis; assay type: ADME, organism-based
[21] = MRT (0 to 72 hrs) in Wistar rat Heart at 30 mg/kg, po by HPLC analysis; assay type: ADME, organism-based; in short: as §4
[22] = Toxicity in ig dosed ICR mouse assessed as mortality after 2 weeks; assay type: organism-based; settings: in vivo, po
[23] = Cmax in Wistar rat brain at 15 mg/kg, po by HPLC analysis; assay type: ADME, organism-based; set-up: dose 15 mg/kg, route oral; in short: as §2
[24] = Cmax in Wistar rat plasma at 10 mg/kg, po by HPLC analysis; assay type: ADME, organism-based; set-up: dose 10 mg/kg, route oral
[25] = MRT (0 to infinity) in Wistar rat plasma at 15 mg/kg, po by HPLC analysis; assay type: ADME, organism-based; in short: as §3
Mus musculus = assay: Toxicity in ICR mouse assessed as change in body weight at 1200 mg/kg, po after 2 weeks; assay type: organism-based; settings: in vivo, 336 h
[26] = AUC (0 to 72 hrs) in Wistar rat kidney at 15 mg/kg, po by HPLC analysis; assay type: ADME, organism-based; set-up: dose 15 mg/kg, time < 72 hr, route oral; in short: as §2
[27] = MRT (0 to 72 hrs) in Wistar rat lung at 15 mg/kg, po by HPLC analysis; assay type: ADME, organism-based; in short: as §1
[28] = AUC (0 to infinity) in Wistar rat brain at 10 mg/kg, po by HPLC analysis; assay type: ADME, organism-based; set-up: dose 10 mg/kg, route oral, time infinity; in short: as §2
[29] = AUC (0 to 72 hrs) in Wistar rat kidney at 10 mg/kg, po by HPLC analysis; assay type: ADME, organism-based; set-up: dose 10 mg/kg, time < 72 hr, route oral; in short: as §2
[30] = Displacement of 125I-Ang2 from AT1 receptor in SPF Sprague-Dawley rat vascular smooth muscle cell membranes after 150 mins by gamma counting method
In short: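 Primary aortic VSMCs from SPF Sprague-Dawley rats, obtained by explant culture in DMEM/10% FBS and identified by SM α-actin staining; passages 3–6. Whole cells (10^6/well) incubated with 125I-Ang II (diluted to 0.2 nM) and compound at final 10^-12–10^-6 M, 4 °C for 150 min. Washed, lysed in 0.1 M NaOH, γ-counted. IC50 from nonlinear fit of competition curves.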

[31] = MRT (0 to infinity) in Wistar rat brain at 15 mg/kg, po by HPLC analysis; assay type: ADME, organism-based; in short: as §1
[32] = AUC (0 to 72 hrs) in Wistar rat Heart at 10 mg/kg, po by HPLC analysis; assay type: ADME, organism-based; set-up: time < 72 hr, dose 10 mg/kg, route oral; in short: as §2

Work on `CCCCC1=NC2(CCCC2)C(=O)N1Cc1ccc2c(ccn2-c2ccccc2-c2nnn[nH]2)c1` yielded a Tmax [1] of 5.83 h, an AUC(0-inf) [2] of 6700 ng·h/mL and an Activity (Rattus norvegicus) of 40.62 mmHg. It also gave a Tmax [3] of 5.67 h, an MRT last [4] of 6.3 h and an AUC(0-inf) [5] of 7690 ng·h/mL. For the same compound, the Cmax [6] was 283 ng/mL, the half-life [7] was 22.6 h and the MRT last [8] was 13.3 h. For the same compound, the Tmax [9] was 2 h, the Cmax [10] was 396 ng/mL and the half-life [11] was 2.46 h. It also gave an MRT inf [12] of 10.6 h, an MRT inf [13] of 8.1 h and a Tmax [14] of 2 h. For the same compound, the half-life [15] was 2.35 h, the half-life [16] was 1.8 h and the AUC(0-inf) [17] was 12000 ng·h/mL. It also gave a Tmax [18] of 1.5 h, a Tmax [19] of 5 h and a half-life [20] of 9.03 h. The MRT last [21] was 16.2 h, the LD50 at 336 h [22] was 1550 mg/kg and the Cmax [23] was 93.3 ng/mL. For the same compound, the Cmax [24] was 856 ng/mL, the MRT inf [25] was 13.7 h and the Activity (Mus musculus) was “Non-Toxic”. The AUC(0-t) at 72 h [26] was 5730 ng·h/mL, the MRT last [27] was 6.64 h and the AUC(0-inf) [28] was 346 ng·h/mL. It also gave an AUC(0-t) at 72 h [29] of 4340 ng·h/mL, an IC50 [30] of 1.26 nM and a Ki [30] of 0.91 nM. It also gave an MRT inf [31] of 11.6 h and an AUC(0-t) at 72 h [32] of 825 ng·h/mL.
